The values that follow come from article PMC11276401 (RSC Advances, 2024).

The subject of one assay is MCF-7. Briefly: SRB assay, in vitro anticancer activity. In kind it is cell-based. As to conditions: Homo sapiens, MCF7, 48 h, read-out: GI50 MCF-7. A general note: The SRB assay estimates cell density from bound dye.
The next assay has as its system MIAPACA. Briefly: SRB assay, in vitro anticancer activity. In kind it is cell-based. The settings on record: Homo sapiens, MIA PaCa-2, 48 h, read-out: GI50 MIAPACA.
The next assay has as its system HeLa. Briefly: SRB assay, in vitro anticancer activity. Type of assay: cell-based. The settings on record: Homo sapiens, 48 h, read-out: GI50 HeLa.
A further assay deals with bovine brain tubulin. Nature of the assay: Tubulin polymerization assay. In kind it is biochemical. As to conditions: read-out: Tubulin polymerization inhibition IC50; 2 mg/mL tubulin, 37 °C.
The test system of another assay is HeLa and MIAPACA. Nature of the assay: SRB assay, range stated over two cell lines. As to conditions: Homo sapiens, read-out: GI50 against HeLa and MIAPACA. Type of assay: cell-based.
Assay [1] concerns caspase 3/7 in MCF-7 cells. Briefly: Caspase-Glo 3/7 activation assay. As to conditions: 20 μg ml^−1, 24 h. Type of assay: cell-based, human. The procedure, abridged: (§1)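 Caspase 3/7 activation in the named human cancer cells is expressed as percent activation after treatment with the test compound. Podophyllotoxin is run alongside as the positive control.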
Assay [2] deals with caspase 3/7, 8, and 9 in HeLa, MCF-7 and MIA PaCa2 cancer cells. Nature of the assay: Caspase 3/7, 8 and 9 activation, values not assigned to a caspase or cell line. The settings on record: MCF-7 and MIA PaCa2 cells, assignment and concentration not clear. Type of assay: cell-based, human.
Another assay concerns MCF-7, HeLa and MIAPACA. Briefly: SRB assay, range stated over three cell lines. Type of assay: cell-based. As to conditions: Homo sapiens, read-out: GI50 against three cell lines. Put shortly: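 Human MCF-7, HeLa and MIA PaCa-2 cancer cell lines are exposed to the test compounds, with podophyllotoxin as positive control. Growth inhibition is reported as GI50.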
Assay [3] concerns caspase 3/7 in HeLa cells. Briefly: Caspase-Glo 3/7 activation assay. In kind it is cell-based, human. The settings on record: 20 μg ml^−1, 24 h. Put shortly: as §1
Assay [4] concerns caspase 3/7 in MIA PaCa2 cells. Briefly: Caspase-Glo 3/7 activation assay. Type of assay: cell-based, human. As to conditions: 20 μg ml^−1, 24 h. The procedure, abridged: as §1

Several values for one entry are separate records, joined by “and”; a condition that tells them apart may be missing. Equal values may be shown once.

`COc1cc([C@@H]2c3cc4c(cc3[C@@H](OCc3cc(-c5cccc(C)c5)no3)[C@H]3COC(=O)C23)OCO4)cc(OC)c1OC` (some centres unmarked) [Compound 6c]: the GI50 (usually the concentration giving 50% growth inhibition) in the assay on MCF-7 amounted to 3920 ± 820 nM; in the assay with MIAPACA, 4670 ± 1930 nM; with HeLa, 3830 ± 1540 nM.

In the case of `COc1cc([C@@H]2c3cc4c(cc3[C@@H](OCc3cc(-c5cc(C)cc(C)c5)no3)[C@H]3COC(=O)C23)OCO4)cc(OC)c1OC` (some centres unmarked) [Compound 6d], the concentration for 50% growth inhibition (GI50) came to 1340 ± 230 nM in the assay on MCF-7, 2280 ± 290 nM with MIAPACA and 2740 ± 520 nM in the assay on HeLa.

As for `COc1cc([C@@H]2c3cc4c(cc3[C@@H](OCc3cc(-c5ccc(Cl)cc5)no3)[C@H]3COC(=O)C23)OCO4)cc(OC)c1OC` (some centres unmarked) [Compound 6f], the GI50 turned out to be 2130 ± 370 nM in the assay with MCF-7, 3140 ± 320 nM in the assay on MIAPACA and 3050 ± 1020 nM in the assay on HeLa.

With `COc1cc([C@@H]2c3cc4c(cc3[C@@H](OCc3cc(-c5ccc(Br)cc5)no3)[C@H]3COC(=O)C23)OCO4)cc(OC)c1OC` (some centres unmarked) [Compound 6g], the GI50 amounted to 4320 ± 830 nM with MCF-7, 6840 ± 2010 nM in the assay with MIAPACA and 7480 ± 690 nM in the assay with HeLa.

Take `COc1cc([C@@H]2c3cc4c(cc3[C@@H](OCc3cc(-c5ccc(F)cc5)no3)[C@H]3COC(=O)C23)OCO4)cc(OC)c1OC` (some centres unmarked) [Compound 6h]: the GI50 in the assay with MCF-7 was found to be 4870 ± 790 nM; in the assay on MIAPACA it was 13100 ± 3270 nM; in the assay with HeLa it was 6120 ± 1080 nM.

Regarding `COc1cc([C@@H]2c3cc4c(cc3[C@@H](OCc3cc(-c5ccc([N+](=O)[O-])cc5)no3)[C@H]3COC(=O)C23)OCO4)cc(OC)c1OC` (some centres unmarked) [Compound 6j], the IC50 (as a rule, the point on the concentration scale where inhibition reaches its midpoint) with bovine brain tubulin came out at 1320 nM. For the same compound, the concentration for 50% growth inhibition (GI50) in the assay on HeLa and MIAPACA was 1030 to 1540 nM; in the assay on MCF-7, 230 ± 120 nM; with MIAPACA, 1540 ± 180 nM; with HeLa, 1110 ± 290 nM. Also, the “caspase 3/7 activation” value in assay [1] came out at 90.1%.

Consider `COc1cc([C@@H]2c3cc4c(cc3[C@@H](OCc3cc(-c5cccc(Cl)c5)no3)[C@H]3COC(=O)C23)OCO4)cc(OC)c1OC` (some centres unmarked) [Compound 6k], for which the GI50 with MCF-7 was 3150 ± 430 nM; in the assay with MIAPACA it was 18300 ± 2870 nM; in the assay with HeLa it was 9680 ± 3120 nM.

For the compound `COc1cc([C@@H]2c3cc4c(cc3[C@@H](OCc3cc(-c5cc(Cl)cc(Cl)c5)no3)[C@H]3COC(=O)C23)OCO4)cc(OC)c1OC` (some centres unmarked) [Compound 6m], the half-inhibitory concentration (IC50) in the assay on bovine brain tubulin amounted to 3790 nM. The “caspase 3/7, 8, and 9 activations” value in assay [2] is 44.8% and 53.4% and 65.0% and 63.0% and 41.9% and 51.7%. Further, the GI50 in the assay with MCF-7 is 360 ± 170 nM; in the assay on MIAPACA, 2330 ± 180 nM; in the assay with HeLa, 2190 ± 840 nM.

In the case of `COc1cc([C@@H]2c3cc4c(cc3[C@H](O)[C@H]3COC(=O)[C@H]23)OCO4)cc(OC)c1OC` [Podophyllotoxin, podophyllotoxin, reference compound], the IC50 in the assay on bovine brain tubulin was 840 nM. Besides, the GI50 in the assay with MCF-7, HeLa and MIAPACA was 310 to 510 nM; with HeLa and MIAPACA, 510 to 740 nM; with MCF-7, 310 ± 190 nM; with MIAPACA it was 510 ± 120 nM; with HeLa, 740 ± 230 nM. Also, the “caspase 3/7 activation” value in assay [3] is reported as 86.9%; in [4], 88.6%; in assay [1], 91.9%.
